# Data published in ChEMBL document CHEMBL4414663, “Pyrazole-4-Carboxamide (YW2065): A Therapeutic Candidate for Colorectal Cancer via Dual Activities of Wnt/β-Catenin Signaling Inhibition and AMP-Activated Protein Kinase (AMPK) Activation” (J Med Chem, 2019).
# Calls of active or inactive are those of the source. The rule behind the calls is not given here.
# Assays:
# [1] = Inhibition of Wnt/beta-Catenin signaling (unknown origin) expressed in recombinant human Wnt-3a-induced Wnt-HEK293 cells incubated for 24 hrs by luciferase reporter gene assay; type: cell-based
# Method in brief: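 Stably transfected Wnt-HEK293 cells, 2000/well in DMEM + 10% FBS, incubated overnight at 37 °C. Compounds pin-transferred, then recombinant human Wnt-3a added (200 ng/mL stock); unstimulated control wells received medium. After 24 h at 37 °C, ONE-Glo luminescence read after 30 min at room temperature; CellTiter-Fluor viability read in parallel. IC50 reported as mean ± SD of three independent experiments.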
# SW480 [2] = test: Growth inhibition of human SW480 cells by Cell-titer-fluor reagent based assay; type: functional
# Homo sapiens [3] = species on record: Homo sapiens; test: Inhibition of Wnt/beta-Catenin signaling (unknown origin) expressed in recombinant human Wnt-3a-induced Wnt-HEK293 cells assessed as increase in beta-catenin degradation at 1 uM by Western blot analysis; type: cell-based
# HEK293 = test: Induction of Axin-1 protein expression in recombinant human Wnt-3a-induced Wnt-HEK293 cells at 1 uM by fluorescence microscopy; type: functional, cell-based
# Method in brief: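 HEK293 cells treated at 1 µM, stained with anti-Axin-1 antibody and DAPI, imaged by fluorescence microscopy.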
# Homo sapiens [4] = species on record: Homo sapiens; test: Inhibition of Wnt/beta-Catenin signaling in human SW620 cells assessed as reduction in beta-catenin protein level at 1 to 30 uM by Western blot analysis; type: cell-based
# Method in brief: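 SW620 cells treated with a dose range of compound and lysed in RIPA buffer with protease inhibitor. Protein at 2 mg/mL, denatured at 98 °C for 5 min, run on 7.5% SDS-PAGE and transferred to nitrocellulose. Blocked in 5% BSA; rabbit anti-β-catenin (1:2,000) overnight at 4 °C with β-actin as loading control. HRP secondary (1:8000), 2 h; ECL detection.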
# Homo sapiens [5] = species on record: Homo sapiens; test: Inhibition of Wnt/beta-Catenin signaling in human SW620 cells assessed as reduction in c-Myc mRNA expression at 10 uM incubated for 24 hrs by real-time PCR analysis; type: cell-based
# Method in brief: (§1)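 SW620 cells (RPMI 1640, 10% FBS) in 6-well plates, incubated 24 h, then treated with compound at several concentrations, three replicates each, for 24 h. Total RNA isolated with Trizol/phenol-chloroform; 2 µg reverse transcribed; Wnt target gene mRNA quantified by PCR.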
# Homo sapiens [6] = species on record: Homo sapiens; test: Inhibition of Wnt/beta-Catenin signaling in human SW620 cells assessed as reduction in cyclinD1 mRNA expression at 10 uM incubated for 24 hrs by real-time PCR analysis; type: cell-based; method in brief: as §1
# [7] = target: AMP-activated protein kinase, AMPK (Homo sapiens) (UniProt P54646+O43741+P54619+Q9UGJ0+Q9Y478+Q13131+Q9UGI9); test: Activation of AMPK in human SW620 cells assessed as increase in AMPK phosphorylation incubated for 24 hrs by Western blot analysis; type: cell-based
# Method in brief: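 SW620 cells in RPMI 1640 with 10% FBS, treated over a concentration range. Lysed in RIPA with protease inhibitors, 20 µL of 2 mg/mL protein run on 7.5% SDS-PAGE, transferred to nitrocellulose, blocked in 5% BSA. Rabbit primaries (Axin-1, ACC, pACC, AMPK, pAMPK at 1:1,000; β-actin 1:2,000) overnight at 4 °C, HRP secondary 1:8000 for 2 h, ECL.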
# SW-620 [8] = test: Induction of apoptosis in human SW620 cells incubated for 48 hrs by AAD-7 and FITC-annexin-V staining based flow cytometry; type: functional, cell-based
# Method in brief: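 Cells treated with a range of concentrations or DMSO for 48 h. Stained with FITC annexin V/7-AAD and analysed by flow cytometry.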
# HT-29 = test: Induction of apoptosis in human HT-29 cells incubated for 48 hrs by AAD-7 and FITC-annexin-V staining based flow cytometry; type: functional, cell-based
# SW480 [9] = test: Induction of apoptosis in human SW480 cells incubated for 48 hrs by AAD-7 and FITC-annexin-V staining based flow cytometry; type: functional, cell-based
# SW-620 [10] = test: Growth inhibition of human SW620 cells transfected with lentivrus-encoding shRNA against Axin-1 incubated for 72 hrs by Cell-titer-fluor reagent based assay; type: functional; settings: SW-620, 72 h
# Method in brief: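 SW620 cells, parental, overexpressing β-catenin S33Y, or with Axin-1 knocked down by lentiviral shRNA. Treated with compound or vehicle for 72 h.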
# SW-620 [11] = test: Induction of apoptosis in human SW620 cells assessed as early apoptotic cells level at 3 uM incubated for 48 hrs by AAD-7 and FITC-annexin-V staining based flow cytometry (reference value: 18.6%); type: functional
# SW-620 [12] = test: Induction of apoptosis in human SW620 cells assessed as early apoptotic cells level at 10 uM incubated for 48 hrs by AAD-7 and FITC-annexin-V staining based flow cytometry (reference value: 18.6%); type: functional
# SW-620 [13] = test: Induction of apoptosis in human SW620 cells assessed as late apoptotic cells level at 10 uM incubated for 48 hrs by AAD-7 and FITC-annexin-V staining based flow cytometry (reference value: 7.6%); type: functional
# [14] = target: Glycogen synthase kinase-3 alpha (Homo sapiens) (UniProt P49840); test: Inhibition of GSK3A (unknown origin) at 1000 nM relative to control
# Method in brief: (§2)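 Single-concentration screen at 1000 nM against a 273-kinase panel, reported as percent inhibition.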
# [15] = target: MAP kinase-activated protein kinase 3 (Homo sapiens) (UniProt Q16644); test: Inhibition of MAPKAPK3 (unknown origin) at 1000 nM relative to control; method in brief: as §2
# [16] = target: Serine/threonine-protein kinase Nek6 (Homo sapiens) (UniProt Q9HC98); test: Inhibition of NEK6 (unknown origin) at 1000 nM relative to control; method in brief: as §2
# [17] = target: High affinity nerve growth factor receptor (Homo sapiens) (UniProt P04629); test: Inhibition of NTRK1 (unknown origin) at 1000 nM relative to control; method in brief: as §2
# [18] = target: Proto-oncogene tyrosine-protein kinase Src (Homo sapiens) (UniProt P12931); test: Inhibition of SRC (unknown origin) at 1000 nM relative to control; method in brief: as §2
# [19] = Cmax in C57BL/6J mouse at 5 mg/kg, po by UPLC-MS analysis; type: ADME, organism-based; design: dose 5 mg/kg, route oral; settings: in vivo
# Method in brief: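 Male C57BL/6J mice, 2-3 months, 23-26 g. Single 5 mg/kg dose in 5% Kolliphor in saline, given iv (n=3) or by oral gavage (n=5). Tail-vein blood taken at 0.25, 0.5, 1, 4, 8 and 12 h and spun to plasma. Plasma analysed by LC-MS/MS on a triple quadrupole with a C18 column. Parameters from non-compartmental analysis.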
# SW-620 [20] = test: Antitumor activity against human SW620 cells xenografted in nude mouse assessed as reduction in tumor weight at 10 mg/kg, ip QD for 32 consecutive days; type: functional, organism-based
# Method in brief: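 Six-week-old nude mice injected subcutaneously with 2×10^6 SW620 cells. Randomised at mean tumor volume 100–200 mm³ (n=6/group). Given 10 or 50 mg/kg ip daily for 32 consecutive days; vehicle 10% DMSO, 10% Kolliphor, 80% saline. Tumor volume measured every other day. Tumors weighed after euthanasia at day 32. t test against vehicle.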
# [21] = Toxicity in C57BL/6 mouse assessed as effect on albumin level at 100 mg/kg/day, ip for 21 days; type: organism-based; settings: in vivo, 504 h
# Serine/threonine-protein kinase Nek6 (Homo sapiens), sequence (Q9HC98 whole entry): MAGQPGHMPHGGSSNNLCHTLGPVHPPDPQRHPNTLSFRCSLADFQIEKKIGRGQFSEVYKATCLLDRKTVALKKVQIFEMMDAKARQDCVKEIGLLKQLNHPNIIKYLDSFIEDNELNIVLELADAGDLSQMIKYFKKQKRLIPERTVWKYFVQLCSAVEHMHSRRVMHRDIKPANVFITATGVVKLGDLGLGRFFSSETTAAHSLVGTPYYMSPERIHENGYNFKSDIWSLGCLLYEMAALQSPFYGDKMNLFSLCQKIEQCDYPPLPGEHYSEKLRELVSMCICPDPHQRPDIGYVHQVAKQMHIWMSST
# Proto-oncogene tyrosine-protein kinase Src (Homo sapiens), sequence (P12931 2-536 limits assumed): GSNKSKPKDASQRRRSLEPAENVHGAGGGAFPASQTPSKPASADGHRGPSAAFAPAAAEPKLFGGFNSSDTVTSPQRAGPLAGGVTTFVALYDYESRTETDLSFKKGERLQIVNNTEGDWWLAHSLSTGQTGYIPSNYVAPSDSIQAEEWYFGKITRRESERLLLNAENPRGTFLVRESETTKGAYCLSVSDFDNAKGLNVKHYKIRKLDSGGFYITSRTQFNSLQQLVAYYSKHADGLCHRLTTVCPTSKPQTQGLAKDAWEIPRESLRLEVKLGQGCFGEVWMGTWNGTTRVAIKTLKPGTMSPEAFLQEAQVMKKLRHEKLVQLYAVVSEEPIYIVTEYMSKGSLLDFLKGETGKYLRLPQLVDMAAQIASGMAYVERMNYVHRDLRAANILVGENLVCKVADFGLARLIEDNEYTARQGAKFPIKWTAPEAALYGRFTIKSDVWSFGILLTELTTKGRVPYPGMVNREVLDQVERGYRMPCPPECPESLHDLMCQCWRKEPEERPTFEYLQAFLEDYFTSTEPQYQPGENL
# MAP kinase-activated protein kinase 3 (Homo sapiens), sequence (Q16644 whole entry, looked up): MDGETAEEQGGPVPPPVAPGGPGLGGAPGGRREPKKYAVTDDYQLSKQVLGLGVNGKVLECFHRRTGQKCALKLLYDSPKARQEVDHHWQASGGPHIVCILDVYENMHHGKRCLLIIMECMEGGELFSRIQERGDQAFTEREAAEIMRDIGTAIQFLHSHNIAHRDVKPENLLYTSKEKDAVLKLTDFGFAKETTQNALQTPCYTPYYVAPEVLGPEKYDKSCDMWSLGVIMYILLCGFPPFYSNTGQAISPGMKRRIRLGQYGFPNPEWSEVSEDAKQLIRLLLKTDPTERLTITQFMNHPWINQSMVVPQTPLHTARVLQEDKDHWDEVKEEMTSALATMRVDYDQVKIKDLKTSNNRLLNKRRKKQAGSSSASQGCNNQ
# Glycogen synthase kinase-3 alpha (Homo sapiens), sequence (P49840 2-483 limits assumed): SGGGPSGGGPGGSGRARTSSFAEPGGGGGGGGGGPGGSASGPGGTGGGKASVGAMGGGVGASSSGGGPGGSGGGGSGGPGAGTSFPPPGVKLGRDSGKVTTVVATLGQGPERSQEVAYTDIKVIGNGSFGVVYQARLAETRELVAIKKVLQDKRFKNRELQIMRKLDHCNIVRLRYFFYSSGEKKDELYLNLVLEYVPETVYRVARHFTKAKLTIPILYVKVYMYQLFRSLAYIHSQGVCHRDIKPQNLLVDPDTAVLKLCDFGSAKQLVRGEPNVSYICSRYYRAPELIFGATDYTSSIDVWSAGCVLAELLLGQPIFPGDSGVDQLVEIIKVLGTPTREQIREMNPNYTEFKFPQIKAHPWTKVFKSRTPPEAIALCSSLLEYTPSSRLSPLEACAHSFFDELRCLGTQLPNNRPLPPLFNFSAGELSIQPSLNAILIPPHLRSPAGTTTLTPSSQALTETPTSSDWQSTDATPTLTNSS
# High affinity nerve growth factor receptor (Homo sapiens), sequence (P04629 33-796 limits assumed): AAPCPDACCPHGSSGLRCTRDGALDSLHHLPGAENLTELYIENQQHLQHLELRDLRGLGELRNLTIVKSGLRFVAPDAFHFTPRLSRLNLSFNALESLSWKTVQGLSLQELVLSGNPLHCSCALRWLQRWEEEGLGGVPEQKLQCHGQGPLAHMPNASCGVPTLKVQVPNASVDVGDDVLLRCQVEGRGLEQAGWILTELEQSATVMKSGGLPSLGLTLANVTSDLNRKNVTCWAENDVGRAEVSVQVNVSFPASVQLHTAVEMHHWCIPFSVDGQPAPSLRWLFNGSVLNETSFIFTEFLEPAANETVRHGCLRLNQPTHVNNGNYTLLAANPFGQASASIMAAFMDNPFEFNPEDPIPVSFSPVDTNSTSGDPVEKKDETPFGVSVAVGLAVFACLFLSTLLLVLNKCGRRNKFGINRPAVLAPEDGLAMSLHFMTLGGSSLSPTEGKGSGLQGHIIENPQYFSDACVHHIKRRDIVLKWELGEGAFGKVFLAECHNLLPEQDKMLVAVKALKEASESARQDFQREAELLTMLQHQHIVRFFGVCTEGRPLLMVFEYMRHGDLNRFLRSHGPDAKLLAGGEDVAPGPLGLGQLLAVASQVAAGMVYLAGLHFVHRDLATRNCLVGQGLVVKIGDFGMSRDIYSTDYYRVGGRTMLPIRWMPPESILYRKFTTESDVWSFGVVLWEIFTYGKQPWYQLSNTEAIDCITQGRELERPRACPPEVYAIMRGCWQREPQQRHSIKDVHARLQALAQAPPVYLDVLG
structure (smiles),measurement,setting,value
Cc1c(C(=O)Nc2ccc3ccccc3n2)cnn1-c1ccccc1Br,IC50,[1],2.3 nM
same,GI50,SW480 [2],2400 nM
same,inhibition,Homo sapiens [3],Active
same,Activity,HEK293,Active
same,inhibition,Homo sapiens [4],Active
same,inhibition,Homo sapiens [5],Active
same,inhibition,Homo sapiens [6],Active
same,Activity,[7],Dose-dependent effect
same,Activity,SW-620 [8],Dose-dependent effect
same,Activity,HT-29,Dose-dependent effect
same,Activity,SW480 [9],Dose-dependent effect
same,IC50,SW-620 [10],85.4 nM
same,Activity,SW-620 [11],35.7%
same,Activity,SW-620 [12],57.9%
same,Activity,SW-620 [13],20%
same,inhibition,[14],Active
same,inhibition,[15],Active
same,inhibition,[16],Active
same,inhibition,[17],Active
same,inhibition,[18],Active
same,Cmax,[19],5200 ng/mL
same,Activity,SW-620 [20],Active
same,Activity,[21],Non-Toxic
